Data: ChEMBL document CHEMBL3351896, “Small Molecule that Reverses Dexamethasone Resistance in T-cell Acute Lymphoblastic Leukemia (T-ALL)” (ACS Med Chem Lett, 2014)
Calls of active or inactive are those of the source. The calls are words filed in the database; no cut-off is given here.

Assays:
Type in all cases: functional, cell-based
[1] = system: CUTLL1; experiment: Effect on RAD51AP1 gene expression in human CUTLL1 cells in absence of 1 uM dexamethasone at 30 uM after 24 hrs by microarray method
In short: (§1)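 Human CUTLL1 T-ALL cells exposed for 24 h to vehicle (DMSO), dexamethasone alone (1 μM), test compound alone (30 μM), or dexamethasone 1 μM plus compound 30 μM, each in triplicate. Expression profiled by microarray. Glucocorticoid-regulated gene sets from ALL patients on glucocorticoid therapy scored by GSEA. Leading-edge genes compared between the combination and dexamethasone alone.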

[2] = system: CUTLL1; experiment: Effect on CDT1 gene expression in human CUTLL1 cells in absence of 1 uM dexamethasone at 30 uM after 24 hrs by microarray method
In short: (§2)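 CUTLL1 T-ALL cells exposed 24 h to vehicle (DMSO), dexamethasone alone (1 μM), test agent alone (30 μM), or dexamethasone (1 μM) plus test agent (30 μM), in triplicate. Expression profiled by microarray. Leading-edge genes from GSEA were compared between the dexamethasone-plus-agent and dexamethasone-alone groups, using glucocorticoid-regulated gene sets from ALL patients on glucocorticoid therapy.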

[3] = system: CUTLL1; experiment: Effect on SKP2 gene expression in human CUTLL1 cells in presence of 1 uM dexamethasone at 30 uM after 24 hrs by microarray method; in short: as §1
[4] = system: CUTLL1; experiment: Effect on USP1 gene expression in human CUTLL1 cells in absence of 1 uM dexamethasone at 30 uM after 24 hrs by microarray method; in short: as §1
[5] = system: CUTLL1; experiment: Effect on DDIT4 gene expression in human CUTLL1 cells in absence of 1 uM dexamethasone at 30 uM after 24 hrs by microarray method; in short: as §2
[6] = system: CUTLL1; experiment: Effect on CHAF1A gene expression in human CUTLL1 cells in absence of 1 uM dexamethasone at 30 uM after 24 hrs by microarray method; in short: as §2
[7] = system: CUTLL1; experiment: Effect on FEN1 gene expression in human CUTLL1 cells in presence of 1 uM dexamethasone at 30 uM after 24 hrs by microarray method; in short: as §2
[8] = system: CUTLL1; experiment: Effect on BRCA1 gene expression in human CUTLL1 cells in absence of 1 uM dexamethasone at 30 uM after 24 hrs by microarray method; in short: as §2
[9] = system: CUTLL1; experiment: Effect on ATAD2 gene expression in human CUTLL1 cells in presence of 1 uM dexamethasone at 30 uM after 24 hrs by microarray method; in short: as §2
[10] = system: CUTLL1; experiment: Effect on GGNBP2 gene expression in human CUTLL1 cells in absence of 1 uM dexamethasone at 30 uM after 24 hrs by microarray method; in short: as §2
[11] = system: CUTLL1; experiment: Growth inhibition of human CUTLL1 cells with high GR expression levels at 50 uM after 48 hrs by alamar blue assay
In short: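 Human CUTLL1 T-ALL cells engineered to express high (overexpressed) or low (knockdown) glucocorticoid receptor levels. Exposed to compound alone or with 1 μM dexamethasone. Alamar blue growth inhibition read after 48 h.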

[12] = system: CUTLL1; experiment: Effect on DSCC1 gene expression in human CUTLL1 cells in presence of 1 uM dexamethasone at 30 uM after 24 hrs by microarray method; in short: as §2
[13] = system: CUTLL1; experiment: Effect on BRCA1 gene expression in human CUTLL1 cells in presence of 1 uM dexamethasone at 30 uM after 24 hrs by microarray method; in short: as §2
[14] = system: CUTLL1; experiment: Effect on APITD1 gene expression in human CUTLL1 cells in presence of 1 uM dexamethasone at 30 uM after 24 hrs by microarray method; in short: as §2
[15] = system: CUTLL1; experiment: Effect on DSCC1 gene expression in human CUTLL1 cells in absence of 1 uM dexamethasone at 30 uM after 24 hrs by microarray method; in short: as §2
[16] = system: CUTLL1; experiment: Effect on TIFA gene expression in human CUTLL1 cells in presence of 1 uM dexamethasone at 30 uM after 24 hrs by microarray method; in short: as §1
[17] = system: CUTLL1; experiment: Effect on RAD51AP1 gene expression in human CUTLL1 cells in presence of 1 uM dexamethasone at 30 uM after 24 hrs by microarray method; in short: as §1
[18] = system: CUTLL1; experiment: Effect on CDC45 gene expression in human CUTLL1 cells in presence of 1 uM dexamethasone at 30 uM after 24 hrs by microarray method; in short: as §2
[19] = system: CUTLL1; experiment: Effect on SMC2 gene expression in human CUTLL1 cells in absence of 1 uM dexamethasone at 30 uM after 24 hrs by microarray method; in short: as §1
[20] = system: CUTLL1; experiment: Effect on SPC25 gene expression in human CUTLL1 cells in absence of 1 uM dexamethasone at 30 uM after 24 hrs by microarray method; in short: as §1
[21] = system: CUTLL1; experiment: Growth inhibition of human CUTLL1 cells at 50 uM in presence of MG262 after 48 hrs by alamar blue assay
[22] = system: CUTLL1; experiment: Effect on RRM1 gene expression in human CUTLL1 cells in absence of 1 uM dexamethasone at 30 uM after 24 hrs by microarray method; in short: as §1
[23] = system: CUTLL1; experiment: Effect on CHAF1A gene expression in human CUTLL1 cells in presence of 1 uM dexamethasone at 30 uM after 24 hrs by microarray method; in short: as §2
[24] = system: CUTLL1; experiment: Effect on RUVBL1 gene expression in human CUTLL1 cells in presence of 1 uM dexamethasone at 30 uM after 24 hrs by microarray method; in short: as §1
[25] = system: CUTLL1; experiment: Effect on HELLS gene expression in human CUTLL1 cells in absence of 1 uM dexamethasone at 30 uM after 24 hrs by microarray method; in short: as §2
[26] = system: CUTLL1; experiment: Effect on ZFP36L2 gene expression in human CUTLL1 cells in absence of 1 uM dexamethasone at 30 uM after 24 hrs by microarray method; in short: as §1
[27] = system: CUTLL1; experiment: Effect on FEN1 gene expression in human CUTLL1 cells in absence of 1 uM dexamethasone at 30 uM after 24 hrs by microarray method; in short: as §2
[28] = system: CUTLL1; experiment: Effect on BTG1 gene expression in human CUTLL1 cells in presence of 1 uM dexamethasone at 30 uM after 24 hrs by microarray method; in short: as §2
[29] = system: CUTLL1; experiment: Effect on POLE2 gene expression in human CUTLL1 cells in absence of 1 uM dexamethasone at 30 uM after 24 hrs by microarray method; in short: as §1
[30] = system: CUTLL1; experiment: Effect on USP1 gene expression in human CUTLL1 cells in presence of 1 uM dexamethasone at 30 uM after 24 hrs by microarray method; in short: as §1
[31] = system: CUTLL1; experiment: Effect on PAICS gene expression in human CUTLL1 cells in presence of 1 uM dexamethasone at 30 uM after 24 hrs by microarray method; in short: as §2
[32] = system: CUTLL1; experiment: Effect on CDC25A gene expression in human CUTLL1 cells in presence of 1 uM dexamethasone at 30 uM after 24 hrs by microarray method; in short: as §2
[33] = system: CUTLL1; experiment: Effect on TWISTNB gene expression in human CUTLL1 cells in absence of 1 uM dexamethasone at 30 uM after 24 hrs by microarray method; in short: as §1
[34] = system: CUTLL1; experiment: Effect on APITD1 gene expression in human CUTLL1 cells in absence of 1 uM dexamethasone at 30 uM after 24 hrs by microarray method; in short: as §2
[35] = system: CUTLL1; experiment: Effect on LILRB3 gene expression in human CUTLL1 cells in absence of 1 uM dexamethasone at 30 uM after 24 hrs by microarray method; in short: as §2

Nc1ncc(-c2ccncc2)c(C2CC2)n1
Activity [1]: inactive | Activity [2]: inactive | Activity [3]: Active | Activity [4]: inactive | Activity [5]: inactive | Activity [6]: inactive | Activity [7]: Active | Activity [8]: inactive | Activity [9]: Active | Activity [10]: inactive | growth inhibition (GI) [11]: inactive | Activity [12]: Active | Activity [13]: Active | Activity [14]: Active | Activity [15]: inactive | Activity [16]: Active | Activity [17]: Active | Activity [18]: Active | Activity [19]: inactive | Activity [20]: inactive | growth inhibition (GI) [21]: inactive | Activity [22]: inactive | Activity [23]: Active | Activity [24]: Active | Activity [25]: inactive | Activity [26]: inactive | Activity [27]: inactive | Activity [28]: Active | Activity [29]: inactive | Activity [30]: Active | Activity [31]: Active | Activity [32]: Active | Activity [33]: inactive | Activity [34]: inactive | Activity [35]: inactive
